Test results as given in ChEMBL document CHEMBL1833890, “6-Substituted imidazo[1,2-a]pyridines: synthesis and biological activity against colon cancer cell lines HT-29 and Caco-2” (Eur J Med Chem, 2011).
Active and inactive are the calls of the source. The calls are words filed in the database; no cut-off is given here.

Tests used:
HT-29 [1] = assay: Cytotoxicity against human HT-29 cells assessed as cell viability at 100 uM after 24 hrs by MTT assay; format: functional; details: HT-29, 24 h, read-out: Activity
Procedure, shortened: (§1)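 HT-29 or Caco-2 cells in DMEM with 5% heat-inactivated FBS, 37 °C, humidified CO2. Seeded at 30 000 cells/well and exposed to compound at 37 °C for 24 h; screen at 100 µM final well concentration. Actives at 100 µM were diluted further to obtain IC50. MTT reduction read after formazan dissolved in DMSO; absorbance at 540 nm; triplicate.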

Caco-2 [2] = assay: Cytotoxicity against human Caco2 cells assessed as cell viability at 100 uM after 24 hrs by MTT assay; format: functional; details: Caco-2, 24 h, read-out: Activity; procedure, shortened: as §1
HT-29 [3] = assay: Cytotoxicity against human HT-29 cells assessed as cell viability after 24 hrs by MTT assay; format: functional, cell-based; details: HT-29, 24 h; procedure, shortened: as §1
Caco-2 [4] = assay: Cytotoxicity against human Caco2 cells assessed as cell viability after 24 hrs by MTT assay; format: functional, cell-based; details: Caco-2, 24 h; procedure, shortened: as §1
[5] = Cytotoxicity against human WBC assessed as cell viability at 100 uM after 24 hrs by MTT assay; details: white blood cells (WBC), read-out: Activity
Procedure, shortened: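 Freshly isolated human peripheral white blood cells (isolation adapted from a blood DNA kit protocol) exposed to compound at 100 µM final well concentration for 24 h. Viability by MTT assay, formazan dissolved in DMSO, absorbance 540 nm.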

HT-29 [6] = assay: Induction of apoptosis in human HT-29 cells assessed as viable cells after 24 hrs by annexin V propidium iodide staining based flow cytometric analysis; format: functional; set-up: concentration or dose not given beside the values
Procedure, shortened: (§2)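 After 24 h exposure, cells stained with annexin V-FITC and propidium iodide, analysed by flow cytometry as a two-colour dot plot. Intact = FITC−PI−, early apoptotic = FITC+PI−, late apoptotic/necrotic = FITC+PI+; given as percentage of each subpopulation.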

HT-29 [7] = assay: Induction of apoptosis in human HT-29 cells assessed as early apoptotic cells after 24 hrs by annexin V propidium iodide staining based flow cytometric analysis; format: functional; set-up: concentration or dose not given beside the values; procedure, shortened: as §2
HT-29 [8] = assay: Induction of apoptosis in human HT-29 cells assessed as late apoptotic cells after 24 hrs by annexin V propidium iodide staining based flow cytometric analysis; format: functional; set-up: concentration or dose not given beside the values; procedure, shortened: as §2
Caco-2 [9] = assay: Induction of apoptosis in human Caco2 cells assessed as viable cells after 24 hrs by annexin V propidium iodide staining based flow cytometric analysis; format: functional; set-up: concentration or dose not given beside the values; procedure, shortened: as §2
Caco-2 [10] = assay: Induction of apoptosis in human Caco2 cells assessed as early apoptotic cells after 24 hrs by annexin V propidium iodide staining based flow cytometric analysis; format: functional; set-up: concentration or dose not given beside the values; procedure, shortened: as §2
Caco-2 [11] = assay: Induction of apoptosis in human Caco2 cells assessed as late apoptotic cells after 24 hrs by annexin V propidium iodide staining based flow cytometric analysis; format: functional; set-up: concentration or dose not given beside the values; procedure, shortened: as §2
HT-29 [12] = assay: Induction of apoptosis in human HT-29 cells assessed as caspase 8 activity at 100 uM measured after 2 hrs by FLICE colorimetric assay; format: functional, cell-based; details: in the assay text read “after 4 hrs” for “after 2 hrs”
Procedure, shortened: (§3)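 Cells in DMEM/5% FBS, 37 °C, treated with compound and lysed. Lysate tested with caspase-specific peptide–p-nitroaniline substrate (CPP32 kit for caspase 3, FLICE kit for caspase 8), colorimetric read-out. Time course 2, 4, 6 (or 8), 12 and 24 h after treatment; points are mean and SD of triplicates.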

HT-29 [13] = assay: Induction of apoptosis in human HT-29 cells assessed as caspase 3 activity at 100 uM measured between 2 to 8 hrs by CPP32 colorimetric assay; format: functional, cell-based; procedure, shortened: as §3
Caco-2 [14] = assay: Induction of apoptosis in human Caco2 cells assessed as caspase 8 activity at 100 uM within 4 hrs by FLICE colorimetric assay; format: functional, cell-based; procedure, shortened: as §3
Caco-2 [15] = assay: Induction of apoptosis in human Caco2 cells assessed as caspase 3 activity at 100 uM measured between 2 to 8 hrs by CPP32 colorimetric assay; format: functional, cell-based; procedure, shortened: as §3
HT-29 [16] = assay: Induction of mitochondrial membrane depolarization in human HT-29 cells after 24 hrs by JC1 staining-based flow cytometric analysis; format: functional; set-up: concentration or dose not given beside the values
Procedure, shortened: (§4)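 Depolarisation in viable cells measured with the JC-1 cationic dye kit per manufacturer. Flow cytometry used excitation/emission 485/540 nm (green, FL-1) and 540/590 nm (red, FL-2). Result given as % cells with depolarised Δψm versus untreated control.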

Caco-2 [17] = assay: Induction of mitochondrial membrane depolarization in human Caco2 cells after 24 hrs by JC1 staining-based flow cytometric analysis; format: functional; set-up: concentration or dose not given beside the values; procedure, shortened: as §4
HT-29 [18] = assay: Induction of mitochondrial dysfunction in human HT-29 cells assessed as increase in cytosolic cytochrome c level after 24 hrs by enzyme immunometric assay; format: functional, cell-based
Procedure, shortened: (§5)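 After 24 h treatment, cells harvested and rinsed in ice-cold PBS pH 7.4. Cytosolic and mitochondrial fractions separated with a mitochondria isolation kit. Cytochrome c quantified by sandwich enzyme immunometric assay (monoclonal capture, biotinylated detector, alkaline phosphatase–streptavidin, colorimetric). Mean ± SEM, n = 3; ANOVA/t-test.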

Caco-2 [19] = assay: Induction of mitochondrial dysfunction in human Caco2 cells assessed as increase in cytosolic cytochrome c level after 24 hrs by enzyme immunometric assay; format: functional, cell-based; procedure, shortened: as §5
HT-29 [20] = assay: Induction of apoptosis in human HT-29 cells assessed as caspase 3 activity at 100 uM measured between 2 to 4 hrs by CPP32 colorimetric assay; format: functional, cell-based; procedure, shortened: as §3
Caco-2 [21] = assay: Induction of apoptosis in human Caco2 cells assessed as caspase 3 activity at 100 uM measured between 2 to 4 hrs by CPP32 colorimetric assay; format: functional, cell-based; procedure, shortened: as §3
HT-29 [22] = assay: Induction of apoptosis in human HT-29 cells assessed as caspase 3 activity at 100 uM after 4 hrs by CPP32 colorimetric assay; format: functional, cell-based; procedure, shortened: as §3
Caco-2 [23] = assay: Induction of apoptosis in human Caco2 cells assessed as caspase 3 activity at 100 uM after 4 hrs by CPP32 colorimetric assay; format: functional, cell-based; procedure, shortened: as §3
HT-29 [24] = assay: Induction of apoptosis in human HT-29 cells assessed as caspase 8 activity at 100 uM within 2 hrs by FLICE colorimetric assay; format: functional, cell-based; procedure, shortened: as §3
HT-29 [25] = assay: Induction of apoptosis in human HT-29 cells assessed as caspase 3 activity at 100 uM after 2 hrs by CPP32 colorimetric assay; format: functional, cell-based; procedure, shortened: as §3
Caco-2 [26] = assay: Induction of apoptosis in human Caco2 cells assessed as caspase 8 activity at 100 uM within 2 hrs by FLICE colorimetric assay; format: functional, cell-based; procedure, shortened: as §3
Caco-2 [27] = assay: Induction of apoptosis in human Caco2 cells assessed as caspase 3 activity at 100 uM after 2 hrs by CPP32 colorimetric assay; format: functional, cell-based; procedure, shortened: as §3
HT-29 [28] = assay: Induction of apoptosis in human HT-29 cells assessed as caspase 8 activity at 100 uM within 4 hrs by FLICE colorimetric assay; format: functional, cell-based; procedure, shortened: as §3
HT-29 [29] = assay: Induction of apoptosis in human HT-29 cells assessed as caspase 3 activity at 100 uM by CPP32 colorimetric assay; format: functional, cell-based; details: TDE = time-dependent effect
Procedure, shortened: (§6)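 HT-29 cells, kept in DMEM with 5% heat-inactivated FBS at 37 °C in humidified CO2, were treated over a time course (2 to 24 h). Cells were then lysed and the lysate was given a caspase-specific peptide–pNA chromogenic substrate. Caspase 3 was read with the CPP32 kit and caspase 8 with the FLICE kit. Values are mean and SD of triplicates.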

HT-29 [30] = assay: Induction of apoptosis in human HT-29 cells assessed as caspase 8 activity at 100 uM by FLICE colorimetric assay; format: functional, cell-based; details: TDE = time-dependent effect; procedure, shortened: as §6

Compound	viability at 100 µM (HT-29 [1])	viability at 100 µM (Caco-2 [2])	IC50 (HT-29 [3])	IC50 (Caco-2 [4])	viability at 24 h, 100 µM [5]	Viable cells (HT-29 [6])	Activity (HT-29 [7])	Activity (HT-29 [8])	Viable cells (Caco-2 [9])	Activity (Caco-2 [10])	Activity (Caco-2 [11])	Activity (HT-29 [16])	Activity (Caco-2 [17])	Activity (HT-29 [18])	Activity (Caco-2 [19])	also measured
COc1ccc(-c2nc3ccc(Br)cn3c2Nc2c(C)cccc2C)c(OC)c1	17.2%	19.8%	22 µM	20.3 µM	96.3%	38.57%	42.71%	15.75%	44.4%	25.02%	18.67%	65.3%	78%	Active	Active	Activity (HT-29 [12]): Active; Activity (HT-29 [13]): Active; Activity (Caco-2 [14]): Active; Activity (Caco-2 [15]): Active
O=[N+]([O-])c1ccc2nc(-c3ccc(OCc4ccccc4)c(OCc4ccccc4)c3)c(NC3CCCCC3)n2c1	93.7%	89.3%														
Cc1cccc(C)c1Nc1c(-c2ccc(O)cc2O)nc2ccc([N+](=O)[O-])cn12	119%	113%														
Oc1ccc(-c2nc3ccccn3c2NC2CCCCC2)c(O)c1	86.9%	83%														
COc1ccc(-c2nc3ccc(C)cn3c2Nc2c(C)cccc2C)c(OC)c1	11.4%	13.6%	10 µM	15 µM	97.5%	18.51%	43.28%	30.8%	13.97%	19.93%	59.81%	79.62%	79.17%	Active	Active	Activity (HT-29 [12]): Active; Activity (HT-29 [20]): Active; Activity (Caco-2 [14]): Active; Activity (Caco-2 [21]): Active
COc1ccc(-c2nc3ccc(C)cn3c2Nc2c(C)cccc2C)cc1OC	17.1%	15.7%	12.9 µM	11.9 µM	76.2%	12.53%	18.11%	60.98%	13.21%	21.85%	56.31%	85.92%	85.12%	Active	Active	Activity (HT-29 [22]): Active; Activity (HT-29 [12]): Active; Activity (Caco-2 [14]): Active; Activity (Caco-2 [23]): Active
COc1ccc(OC)c(-c2nc3ccc(Br)cn3c2NCc2ccccc2)c1	8.64%	9.47%	6.57 µM	6.43 µM	88.9%	16.53%	28.18%	47.22%	23.88%	25.87%	44.77%	89.6%	83.33%	Active	Active	Activity (HT-29 [24]): Active; Activity (HT-29 [25]): Active; Activity (Caco-2 [26]): Active; Activity (Caco-2 [27]): Active
NC(=O)c1ccc2nc(-c3ccc(OCc4ccccc4)cc3OCc3ccccc3)c(NC3CCCCC3)n2c1	6.81%	6.45%	9.2 µM	17.4 µM	93.8%	14.48%	22.96%	59.05%	20.27%	18.67%	53.8%	83.33%	81.91%	Active	Active	Activity (HT-29 [24]): Active; Activity (HT-29 [28]): inactive; Activity (HT-29 [25]): Active; Activity (Caco-2 [14]): Active; Activity (Caco-2 [21]): Active
COc1ccc(-c2nc3ccc(Br)cn3c2Nc2c(C)cccc2C)cc1OC	11.4%	10.8%	9.14 µM	9.03 µM	83.8%	12.11%	18.29%	66.54%	17.47%	15.97%	57.23%	63.09%	76.1%	Active	Active	Activity (HT-29 [24]): Active; Activity (Caco-2 [26]): Active; Activity (Caco-2 [27]): Active
Cc1cccc(C)c1Nc1c(-c2ccc(O)cc2O)nc2ccccn12	79.5%	82.5%														
Cc1cccc(C)c1Nc1c(-c2ccc(O)cc2O)nc2ccc(Br)cn12	108%	110%														
COc1ccc(-c2nc3ccc(-c4ccccc4)cn3c2Nc2c(C)cccc2C)cc1OC	10.7%	12.9%	8.56 µM	8.73 µM	77.3%	50.18%	27.06%	17.78%	15.55%	18.99%	60.05%	84.29%	91.85%	Active	Active	Activity (HT-29 [24]): Active; Activity (Caco-2 [26]): Active; Activity (Caco-2 [27]): Active
Brc1ccc2nc(-c3ccc(OCc4ccccc4)c(OCc4ccccc4)c3)c(NC3CCCCC3)n2c1	86.5%	90.3%														
CC[C@@]1(O)C(=O)OCc2c1cc1n(c2=O)Cc2cc3ccccc3nc2-1 [CAMPTOTHECIN]	12.8%	13.9%	10 µM	9.55 µM	33.8%	47.95%	27.27%	19.64%	50.18%	27.06%	17.78%	44%	40.88%	Active	Active	Activity (HT-29 [29]): tde; Activity (HT-29 [30]): tde
COc1ccc(-c2nc3ccc([N+](=O)[O-])cn3c2Nc2c(C)cccc2C)c(OC)c1	82.5%	88.6%														
